The results in this text go back to ChEMBL document CHEMBL3593206, “SAR Studies of Exosite-Binding Substrate-Selective Inhibitors of A Disintegrin And Metalloprotease 17 (ADAM17) and Application as Selective in Vitro Probes” (J Med Chem, 2015).

Data set [1] deals with T1, 72 kDa type IV collagenase (Homo sapiens, UniProt P08253). Put plainly: Inhibition of MMP2 (unknown origin) using Mca-KLPGL-Dnp-AR as substrate preincubated for 30 mins followed by substrate addition measured after 1 hr by fluorescence assay. The procedure, abridged: (§1)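 Inhibitor as 10-point 1:3 dilutions from 300 μM, 30 min at RT. Substrate added from a 30 μM 3× solution. Single fluorescence read (ex 324/em 393 nm) after 1 h at RT.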
Target sequence in this assay (P08253 whole entry): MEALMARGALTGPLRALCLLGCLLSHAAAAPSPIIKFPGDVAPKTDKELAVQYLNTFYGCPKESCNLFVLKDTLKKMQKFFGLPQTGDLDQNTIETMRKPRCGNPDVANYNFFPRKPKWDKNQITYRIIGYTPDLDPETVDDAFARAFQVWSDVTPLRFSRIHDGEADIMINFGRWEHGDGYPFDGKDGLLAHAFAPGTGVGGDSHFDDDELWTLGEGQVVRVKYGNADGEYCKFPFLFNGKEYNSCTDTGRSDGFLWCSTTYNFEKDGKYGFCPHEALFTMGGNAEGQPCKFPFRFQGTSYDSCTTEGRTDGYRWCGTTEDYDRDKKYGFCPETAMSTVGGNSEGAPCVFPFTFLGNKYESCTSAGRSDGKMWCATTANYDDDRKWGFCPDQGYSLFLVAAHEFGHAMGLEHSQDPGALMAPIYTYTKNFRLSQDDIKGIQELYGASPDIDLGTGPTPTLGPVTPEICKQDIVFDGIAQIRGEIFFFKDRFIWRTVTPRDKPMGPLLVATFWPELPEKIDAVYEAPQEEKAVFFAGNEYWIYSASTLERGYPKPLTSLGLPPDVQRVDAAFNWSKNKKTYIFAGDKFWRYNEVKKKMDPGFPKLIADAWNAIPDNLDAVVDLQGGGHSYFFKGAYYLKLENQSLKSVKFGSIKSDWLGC

Data set [2] deals with T2, Matrix metalloproteinase-9 (Homo sapiens, UniProt P14780). The data set can be described thus: Inhibition of MMP9 (unknown origin) using Mca-KLPGL-Dnp-AR as substrate preincubated for 30 mins followed by substrate addition measured after 1 hr by fluorescence assay. The procedure, abridged: as §1
T2 sequence (P14780 whole entry): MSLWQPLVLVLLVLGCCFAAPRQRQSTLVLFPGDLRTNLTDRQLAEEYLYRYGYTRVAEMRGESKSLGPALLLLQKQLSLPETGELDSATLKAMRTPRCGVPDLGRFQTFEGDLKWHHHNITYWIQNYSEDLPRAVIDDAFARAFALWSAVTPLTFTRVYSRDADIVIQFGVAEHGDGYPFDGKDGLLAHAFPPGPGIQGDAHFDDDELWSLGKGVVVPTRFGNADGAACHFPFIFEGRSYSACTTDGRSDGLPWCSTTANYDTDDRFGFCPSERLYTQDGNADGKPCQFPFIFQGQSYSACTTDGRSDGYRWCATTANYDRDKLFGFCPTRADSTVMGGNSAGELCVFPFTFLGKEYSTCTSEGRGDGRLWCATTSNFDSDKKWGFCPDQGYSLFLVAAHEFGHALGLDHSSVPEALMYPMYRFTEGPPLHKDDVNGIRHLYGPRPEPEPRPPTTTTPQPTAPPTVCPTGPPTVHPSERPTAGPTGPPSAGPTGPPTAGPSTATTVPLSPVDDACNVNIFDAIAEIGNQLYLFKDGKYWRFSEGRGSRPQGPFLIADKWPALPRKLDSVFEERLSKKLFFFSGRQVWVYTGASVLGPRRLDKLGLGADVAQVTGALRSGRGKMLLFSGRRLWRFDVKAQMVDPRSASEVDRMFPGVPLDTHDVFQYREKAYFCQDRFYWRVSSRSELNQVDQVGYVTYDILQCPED
In data set [3] the target is T1, 72 kDa type IV collagenase. The data set can be described thus: Inhibition of MMP2 (unknown origin) using Mca-KLPGL-Dnp-AR as substrate at 100 uM preincubated for 30 mins followed by substrate addition measured after 1 hr by fluorescence assay relative to control. The procedure, abridged: as §1
Target sequence in this assay (P08253 110-660 limits assumed): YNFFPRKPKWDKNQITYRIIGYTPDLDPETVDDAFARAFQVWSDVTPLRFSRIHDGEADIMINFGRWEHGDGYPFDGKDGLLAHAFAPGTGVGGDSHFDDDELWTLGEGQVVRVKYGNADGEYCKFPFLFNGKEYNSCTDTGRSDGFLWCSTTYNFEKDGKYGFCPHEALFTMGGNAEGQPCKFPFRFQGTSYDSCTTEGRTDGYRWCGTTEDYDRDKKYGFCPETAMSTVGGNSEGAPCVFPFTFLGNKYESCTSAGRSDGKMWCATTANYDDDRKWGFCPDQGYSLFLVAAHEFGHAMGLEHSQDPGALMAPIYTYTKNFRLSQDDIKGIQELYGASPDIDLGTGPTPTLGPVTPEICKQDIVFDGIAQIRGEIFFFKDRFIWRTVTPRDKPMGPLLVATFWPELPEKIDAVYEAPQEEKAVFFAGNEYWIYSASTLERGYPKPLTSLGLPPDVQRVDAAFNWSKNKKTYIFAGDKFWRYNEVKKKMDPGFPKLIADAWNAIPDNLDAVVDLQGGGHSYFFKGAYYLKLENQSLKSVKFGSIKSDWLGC
The target of data set [4] is T2, Matrix metalloproteinase-9. The data set can be described thus: Inhibition of MMP9 (unknown origin) using Mca-KLPGL-Dnp-AR as substrate at 100 uM preincubated for 30 mins followed by substrate addition measured after 1 hr by fluorescence assay relative to control. The procedure, abridged:
as §1

The target of data set [5] is Matrix metalloproteinase-14 (Homo sapiens, UniProt P50281). The data set can be described thus: Inhibition of MMP14 (unknown origin) using Mca-KLPGL-Dnp-AR as substrate at 100 uM preincubated for 30 mins followed by substrate addition measured after 1 hr by fluorescence assay relative to control.
A further data set concerns HepG2. Put plainly: Cytotoxicity against human HepG2 cells assessed as inhibition of cell viability up to 33 uM after 72 hrs by CellTiter-Glo assay. The class given is cell-based. Conditions: hepg2, 72 h.
A further data set has as its system MDA-MB-231. Put plainly: Cytotoxicity against human MDA-MB-231 cells assessed as inhibition of cell viability up to 33 uM after 72 hrs by CellTiter-Glo assay. The settings on record: mda-mb-231, 72 h. The class given is cell-based.
Data set [6] deals with T3, Disintegrin and metalloproteinase domain-containing protein 17 (Homo sapiens, UniProt P78536). Put plainly: Inhibition of ADAM17 in HTSMC assessed as inhibition of LPS-stimulated IL-8 shedding at 10 uM preincubated for 30 mins followed by LPS challenge measured after 4 to 24 hrs by ELISA. An outline of the steps: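 HTSMCs stimulated with LPS for IL-8 release; compounds at 10 μM. Mean ± SEM, n = 3 from three independent experiments; one-way ANOVA with Dunnett post hoc test.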
T3 sequence (P78536 whole entry, the tested form may be a part): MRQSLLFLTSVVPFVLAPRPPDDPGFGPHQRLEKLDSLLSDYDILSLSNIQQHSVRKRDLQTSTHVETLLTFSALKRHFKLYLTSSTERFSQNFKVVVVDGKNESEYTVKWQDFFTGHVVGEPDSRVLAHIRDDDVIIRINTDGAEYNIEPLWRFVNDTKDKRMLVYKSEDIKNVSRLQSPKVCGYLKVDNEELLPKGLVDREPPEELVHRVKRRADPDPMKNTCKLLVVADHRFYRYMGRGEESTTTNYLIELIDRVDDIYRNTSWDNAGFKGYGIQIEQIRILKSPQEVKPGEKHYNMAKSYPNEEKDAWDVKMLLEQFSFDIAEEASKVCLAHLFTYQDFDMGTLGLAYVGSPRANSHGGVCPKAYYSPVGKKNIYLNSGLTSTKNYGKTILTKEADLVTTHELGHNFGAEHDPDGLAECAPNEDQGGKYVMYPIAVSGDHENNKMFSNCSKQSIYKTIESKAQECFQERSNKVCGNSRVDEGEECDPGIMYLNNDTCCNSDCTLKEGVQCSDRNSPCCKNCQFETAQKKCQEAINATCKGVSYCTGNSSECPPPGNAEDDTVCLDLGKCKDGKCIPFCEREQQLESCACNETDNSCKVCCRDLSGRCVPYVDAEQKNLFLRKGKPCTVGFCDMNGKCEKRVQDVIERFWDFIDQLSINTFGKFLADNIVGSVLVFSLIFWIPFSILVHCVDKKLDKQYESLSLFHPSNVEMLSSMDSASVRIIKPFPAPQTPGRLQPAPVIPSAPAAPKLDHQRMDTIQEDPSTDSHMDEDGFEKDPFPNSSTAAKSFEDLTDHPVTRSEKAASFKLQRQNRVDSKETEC

Data set [7] has as its target T3, Disintegrin and metalloproteinase domain-containing protein 17. Put plainly: Inhibition of ADAM17 in human SW480 cells assessed as inhibition of PMA-stimulated wild type PTK7 shedding at 25 to 100 uM after 16 hrs by Western blot analysis. The class given is cell-based. The procedure, abridged:
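PTK7 shedding tested at 25, 50 and 100 μM in PMA-stimulated cells. HT1080 fibrosarcoma cells carried the L622D PTK7 mutant uncleavable by MT1-MMP; SW480 colorectal cells expressed wild-type PTK7 endogenously. Soluble PTK7 was detected.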

The target is the same in data set [8]. Put plainly: Inhibition of ADAM17 in human EAhy926 cells assessed as inhibition of neprilysin shedding at 15 uM relative to control. The class given is cell-based.
Data set [9] has the same target. Put plainly: Inhibition of ADAM17 in human THP1 cells assessed as inhibition of LPS-stimulated TNFalpha cleavage after 1 hr by AlphaScreen assay. The class given is cell-based, THP-1. An outline of the steps:
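THP-1 cells grown in RPMI 1640 with 10% FBS and 0.05 mM 2-mercaptoethanol; 3000 cells per well. Compound given in 3% DMSO for 1 h, then LPS added (1 μg/mL final) and cells incubated overnight at 37 °C. TNFα detected by AlphaScreen using anti-TNFα acceptor beads and streptavidin donor beads, each step 1 h in the dark at RT.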

The target is the same in data set [10]. The data set can be described thus: Inhibition of ADAM17 in HTSMC assessed as inhibition of DDR1 shedding by immunoblot analysis.
The target is the same in data set [11]. The data set can be described thus: Inhibition of ADAM17 in HTSMC assessed as inhibition of DDR1 shedding at 10 to 40 uM by immunoblot analysis relative to control.
Data set [12] shares this target. The data set can be described thus: Inhibition of ADAM17 in human HT1080 cells assessed as inhibition of cell invasion after 5 to 24 hrs by Transwell assay. The class given is cell-based. The settings on record: HT-1080.
For data set [13] the target is unchanged. Put plainly: Inhibition of ADAM17 in human SK-MEL-28 cells assessed as inhibition of notch shedding at 25 uM relative to control. The class given is cell-based.
Data set [14] relates to A549. The data set can be described thus: Potentiation of etoposide-mediated inhibition of human A549 cell viability at 40 uM incubated for 1 hr followed by etoposide addition measured after 72 hrs by CellTiter-Glo assay. The class given is functional, cell-based. The procedure, abridged:
(§2)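 A549 cells (1250 per well) in serum-free F12 were pretreated 1 h at 37 °C with 40 μM final test compound. Gefitinib, etoposide or doxorubicin was then added as 10-point 1:3 dilutions from 300 μM. After 72 h, viability was read by CellTiter-Glo luminescence and scaled between 100 μM gefitinib (0%) and 1% DMSO (100%).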

The subject of data set [15] is A549. Put plainly: Potentiation of doxorubicin-mediated inhibition of human A549 cell viability at 40 uM incubated for 1 hr followed by doxorubicin addition measured after 72 hrs by CellTiter-Glo assay. The class given is functional, cell-based. The procedure, abridged:
as §2

In data set [16] the test system is ADAM17 (Homo sapiens). Put plainly: Inhibition of ADAM17 in HCC1806 cells assessed as inhibition of DDR1 shedding by immunoblot analysis.
In data set [17] the test system is ADAM17 (Homo sapiens). Put plainly: Inhibition of ADAM17 in HCC1806 cells assessed as inhibition of DDR1 shedding at 10 to 40 uM by immunoblot analysis relative to control.

Active and inactive are the calls of the source. The rule behind the calls is not given here.

As to `O=C1NC[C@H](Cc2ccccc2)N(C[C@@H]2CCCN2C[C@@H](CC2CCCCC2)N2C[C@H](Cc3ccc(O)cc3)N(CCc3ccccc3)C(=O)C2=O)C1=O`, the half-maximal inhibitory concentration (IC50) in data set [1] and in data set [2] was > 100 µM in each case. Moreover, the inhibition in data set [3] was 0%; in data set [4], 13%; in data set [5] it was 27%; in data set [6], 18%; in data set [7], 0%; in [8], 62%. The Activity entry in the data set on HepG2 and in the data set on MDA-MB-231 was “Non-toxic” each time.
As for `CCCC[C@H]1CN([C@@H](Cc2ccc(O)cc2)CN2CCC[C@H]2CN2C(=O)C(=O)NC[C@H]2Cc2ccc3ccccc3c2)C(=O)C(=O)N1CCC12CC3CC(CC(C3)C1)C2`, the concentration for half-maximal inhibition (IC50) in [1] and in data set [2] was > 100 µM in each case. Also, the inhibition was found to be 0% in data set [3]; 0% in [4]; 0% in data set [5]; 62% in data set [6]; 0% in data set [7].
Regarding `O=C1NC[C@@H](Cc2ccc(O)cc2)N(C[C@@H]2CCCN2C[C@@H](Cc2ccc3ccccc3c2)N2CC(Cc3ccc(O)cc3)N(CCC34CC5CC(CC(C5)C3)C4)C(=O)C2=O)C1=O` (single isomer, unassigned), the inhibition in data set [5] was 25%; in data set [6], 36%; in [10] it was “Dose-dependent effect”; in [7], 0%; in data set [11], 59%; in [12] it was “Dose-dependent effect”. The inhibition was 0% in [13], “Dose-dependent effect” with ADAM17 (Homo sapiens) [16] and 59% in the data set on ADAM17 (Homo sapiens) [17]. Further, the Activity entry in the data set with HepG2 and with MDA-MB-231 was “Non-toxic” in each case. The 50% inhibitory concentration (IC50) in data set [9] amounted to 100 µM. For the same compound, the result in the data set with A549 [14] and in the data set on A549 [15] was inactive.
